Legend:
Gallus gallus [1] = species on record: Gallus gallus; assay: Minimum concentration of the compound(ppm) in feed which provides control of Eimeria tenella lesions equivalent to noninfected, nonmedicated birds; format: functional
In short: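 Drug is given continuously in feed to E. tenella-infected birds from 1 day before infection. Birds are killed 6 days after infection and lesions are scored. The value is the lowest feed level (ppm) giving lesion control equal to noninfected, nonmedicated birds.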

Gallus gallus [2] = species on record: Gallus gallus; assay: In vitro concentration of compound to inhibit growth of Eimeria tenella by 50% […]; format: functional, organism-based
In short: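 E. tenella grown in vitro with drug. Growth is compared with nonmedicated controls. The value is the drug concentration (ppm) that inhibits growth by 50%.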

Structure (SMILES) | MEC (Gallus gallus [1]) | IC50 (Gallus gallus [2])
CO[C@@H]1[C@@H](O[C@H]2CC[C@H](OC)[C@@H](C)O2)[C@H](C)[C@@](O)(C(C)C(=O)[O-])O[C@H]1[C@H](C)[C@H]1O[C@@]2(CC[C@@](C)([C@H]3CC[C@@](C)([C@@H]4O[C@@H]([C@H]5O[C@](C)(O)[C@H](C)C[C@@H]5C)C[C@@H]4O[C@H]4CC[C@H](OC)[C@@H](C)O4)O3)O2)C[C@H](O)[C@H]1C.[Na+] (stereo partly drawn) | 7.5 p.p.m. | 0.03 p.p.m.
CO[C@@H]1[C@@H](O[C@H]2CC[C@H](OC)[C@@H](C)O2)[C@H](C)[C@](CC(=O)[O-])(OC)O[C@H]1[C@H](C)[C@H]1O[C@@]2(CC[C@@](C)([C@H]3CC[C@@](C)([C@@H]4O[C@@H]([C@H]5O[C@](C)(O)[C@H](C)C[C@@H]5C)C[C@@H]4O[C@H]4CC[C@H](OC)[C@@H](C)O4)O3)O2)C[C@H](O)[C@H]1C.[Na+] | 120 p.p.m. | 
CO[C@@H]1[C@@H](O[C@H]2CC[C@H](OC)[C@@H](C)O2)[C@H](C)[C@@](O)(CC(=O)[O-])O[C@H]1[C@H](C)[C@H]1O[C@@]2(CC[C@@](C)([C@H]3CC[C@@](C)([C@@H]4O[C@@H]([C@H]5O[C@](C)(OC)[C@H](C)C[C@@H]5C)C[C@@H]4O[C@H]4CC[C@H](OC)[C@@H](C)O4)O3)O2)C[C@H](O)[C@H]1C.[Na+] | 50 p.p.m. | 0.02 p.p.m.
CO[C@@H]1[C@@H](O[C@H]2CC[C@H](OC)[C@@H](C)O2)[C@H](C)[C@@](O)(CC(=O)[O-])O[C@H]1[C@H](C)[C@H]1O[C@@]2(CC[C@@](C)([C@H]3CC[C@@](C)([C@@H]4O[C@@H]([C@@H](O)[C@@H](C)C[C@@H](C)C(C)(C)O)C[C@@H]4O[C@H]4CC[C@H](OC)[C@@H](C)O4)O3)O2)C[C@H](O)[C@H]1C.[Na+] | >120 p.p.m. | 0.03 p.p.m.
C=CCC(C(=O)[O-])[C@@]1(O)O[C@@H]([C@H](C)[C@H]2O[C@@]3(CC[C@@](C)([C@H]4CC[C@@](C)([C@@H]5O[C@@H]([C@H]6O[C@](C)(O)[C@H](C)C[C@@H]6C)C[C@@H]5O[C@H]5CC[C@H](OC)[C@@H](C)O5)O4)O3)C[C@H](O)[C@H]2C)[C@H](OC)[C@@H](O[C@H]2CC[C@H](OC)[C@@H](C)O2)[C@@H]1C.[Na+] (stereo partly drawn) | 60 p.p.m. | 0.01 p.p.m.
CCC(C(=O)[O-])[C@@]1(O)O[C@@H]([C@H](C)[C@H]2O[C@@]3(CC[C@@](C)([C@H]4CC[C@@](C)([C@@H]5O[C@@H]([C@H]6O[C@](C)(O)[C@H](C)C[C@@H]6C)C[C@@H]5O[C@H]5CC[C@H](OC)[C@@H](C)O5)O4)O3)C[C@H](O)[C@H]2C)[C@H](OC)[C@@H](O[C@H]2CC[C@H](OC)[C@@H](C)O2)[C@@H]1C.[Na+] (stereo partly drawn) | 30 p.p.m. | 
CCCC(C(=O)[O-])[C@@]1(O)O[C@@H]([C@H](C)[C@H]2O[C@@]3(CC[C@@](C)([C@H]4CC[C@@](C)([C@@H]5O[C@@H]([C@H]6O[C@](C)(O)[C@H](C)C[C@@H]6C)C[C@@H]5O[C@H]5CC[C@H](OC)[C@@H](C)O5)O4)O3)C[C@H](O)[C@H]2C)[C@H](OC)[C@@H](O[C@H]2CC[C@H](OC)[C@@H](C)O2)[C@@H]1C.[Na+] (stereo partly drawn) | 60 p.p.m. | 0.01 p.p.m.
CO[C@@H]1[C@@H](O[C@H]2CC[C@H](OC)[C@@H](C)O2)[C@H](C)[C@@](O)(CC(=O)[O-])O[C@H]1[C@H](C)[C@H]1O[C@@]2(CC[C@@](C)([C@H]3CC[C@@](C)([C@@H]4O[C@@H]([C@@H](O)[C@@H](C)C[C@@H](C)[C@@H](C)O)C[C@@H]4O[C@H]4CC[C@H](OC)[C@@H](C)O4)O3)O2)C[C@H](O)[C@H]1C.[Na+] | 80 p.p.m. | 0.05 p.p.m.
CO[C@@H]1[C@@H](O)[C@H](C)[C@@](O)(CC(=O)[O-])O[C@H]1[C@H](C)[C@H]1O[C@@]2(CC[C@@](C)([C@H]3CC[C@@](C)([C@@H]4O[C@@H]([C@H]5O[C@](C)(O)[C@H](C)C[C@@H]5C)C[C@@H]4O)O3)O2)C[C@H](O)[C@H]1C.[Na+] | >50 p.p.m. | > 1 p.p.m.
C#CCC(C(=O)[O-])[C@@]1(O)O[C@@H]([C@H](C)[C@H]2O[C@@]3(CC[C@@](C)([C@H]4CC[C@@](C)([C@@H]5O[C@@H]([C@H]6O[C@](C)(O)[C@H](C)C[C@@H]6C)C[C@@H]5O[C@H]5CC[C@H](OC)[C@@H](C)O5)O4)O3)C[C@H](O)[C@H]2C)[C@H](OC)[C@@H](O[C@H]2CC[C@H](OC)[C@@H](C)O2)[C@@H]1C.[Na+] (stereo in doubt; 2e) | >60 p.p.m. | 
C#CCC(C(=O)[O-])[C@@]1(O)O[C@@H]([C@H](C)[C@H]2O[C@@]3(CC[C@@](C)([C@H]4CC[C@@](C)([C@@H]5O[C@@H]([C@H]6O[C@](C)(O)[C@H](C)C[C@@H]6C)C[C@@H]5O[C@H]5CC[C@H](OC)[C@@H](C)O5)O4)O3)C[C@H](O)[C@H]2C)[C@H](OC)[C@@H](O[C@H]2CC[C@H](OC)[C@@H](C)O2)[C@@H]1C.[Na+] (stereo in doubt; 2f) | 60 p.p.m. | 0.01 p.p.m.
CO[C@@H]1[C@@H](O[C@H]2CC[C@H](OC)[C@@H](C)O2)[C@H](C)[C@@](O)(CC(=O)[O-])O[C@H]1[C@H](C)[C@H]1O[C@@]2(CC[C@@](C)([C@H]3CC[C@@](C)([C@@H]4O[C@@H]([C@H]5O[C@](C)(O)[C@H](C)C[C@@H]5C)C[C@@H]4O[C@H]4CC[C@H](OC)[C@@H](C)O4)O3)O2)C[C@H](O)[C@H]1C.[Na+] [IONOPHORE] | 15 p.p.m. | 0.03 p.p.m.
CO[C@@H]1[C@@H](O)[C@H](C)[C@@](O)(CC(=O)[O-])O[C@H]1[C@H](C)[C@H]1O[C@@]2(CC[C@@](C)([C@H]3CC[C@@](C)([C@@H]4O[C@@H]([C@H]5O[C@](C)(O)[C@H](C)C[C@@H]5C)C[C@@H]4O[C@H]4CC[C@H](OC)[C@@H](C)O4)O3)O2)C[C@H](O)[C@H]1C.[Na+] [SEMDURAMICIN SODIUM] | 25 p.p.m. | 0.03 p.p.m.
